Results on twelve molecules are retold here after ChEMBL document CHEMBL1817654, “Synthesis and protective effects of aralkyl alcoholic 2-acetamido-2-deoxy-β-D-pyranosides on hypoglycemia and serum limitation induced apoptosis in PC12 cell” (2011).

Active and inactive are the calls of the source. The calls are words filed in the database; no cut-off is given here.

In test [1] the test system is PC-12. Put plainly: Neuroprotective activity in rat differentiated PC12 cells assessed protection against hypoglycemia and serum limitation-induced decrease in cell viability at 40 uM after 24 hrs by MTT assay. It counts as functional. Put shortly:
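NGF-differentiated PC12 cells (50 ng/ml every other day, 6 days) pretreated with 8, 40 or 200 µM for 24 h. Insult: 24 h in glucose-free DMEM with 1% horse serum and 1% FBS, compound kept. MTT added to 0.5 mg/ml for 4 h at 37 °C, formazan dissolved in 20% SDS, absorbance read at 570 nm. Viability given as % of unstressed control. Three independent experiments, each in triplicate.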
In general terms: Tetrazolium dyes change colour on reduction, which living cells bring about.

The subject of test [2] is PC-12. Put plainly: Neuroprotective activity in rat differentiated PC12 cells assessed protection against hypoglycemia and serum limitation-induced apoptosis at 40 uM after 24 hrs by Hoechst 33342 staining analysis. The test is classed as functional. The essentials:
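PC12 cells kept in high-glucose DMEM with 10% horse serum and 5% FBS, differentiated with NGF (50 ng/ml) every other day for 6 days. Pretreated 24 h, then glucose-free DMEM with 1% horse and 1% fetal serum for 24 h with compound kept. Cells fixed in 4% paraformaldehyde, stained with Hoechst 33342 (5 µg/ml, 37 °C, 10 min). Condensed or fragmented nuclei counted under UV fluorescence as a fraction of total cells. Three independent experiments in triplicate.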

The test system of test [3] is PC-12. Put plainly: Neuroprotective activity in rat differentiated PC12 cells assessed protection against hypoglycemia and serum limitation-induced early stage of apoptosis at 40 uM after 24 hrs using annexin V/propidium iodide double staining by flow cytometry. It counts as functional. The essentials: (§1)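 Differentiated PC12 cells pretreated 24 h, then 24 h of glucose-free DMEM with 1% horse and 1% fetal serum. Harvested cells resuspended at 1 × 10⁶/ml in binding buffer (10 mM HEPES, 140 mM NaCl, 2.5 mM CaCl₂). FITC-annexin V and PI added, 15 min in the dark at room temperature, analysed by flow cytometry within 1 h. Three independent experiments in triplicate.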
A general note: Flow cytometry measures light scatter and fluorescence of single cells or particles in a stream.

Test [4] concerns PC-12. The test can be described thus: Neuroprotective activity in rat differentiated PC12 cells assessed protection against hypoglycemia and serum limitation-induced late stage of apoptosis at 40 uM after 24 hrs using annexin V/propidium iodide double staining by flow cytometry. The test is classed as functional, cell-based. Put shortly:
as §1

Test [5] deals with PC-12. Put plainly: Neuroprotective activity in rat differentiated PC12 cells assessed reduction of hypoglycemia and serum limitation-induced caspase 3 activity at 40 uM after 24 hrs by colorimetric assay relative to control. The test is classed as functional. The essentials:
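Treatment: NGF-differentiated PC12 cells preincubated 24 h, then 24 h of hypoglycemia and serum limitation. Lysates spun at 12,000 g for 10 min, protein measured by Bradford. Lysate incubated with reaction buffer and Ac-DEVD-pNA (10 µl of a 2 mM stock) for 4 h at 37 °C. pNA release read at 405 nm, expressed as % of control.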

Test [6] relates to PC-12. The test can be described thus: Neuroprotective activity in rat differentiated PC12 cells assessed reversal of hypoglycemia and serum limitation-induced mitochondrial membrane potential at 40 uM after 24 hrs using Rhodamine dye by confocal microscopic analysis. The test is classed as functional. Put shortly: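 Differentiated PC12 cells given 24 h pretreatment, then 24 h in glucose-free DMEM with 1% horse serum and 1% FBS. Rhodamine 123 added to 2 µM final for 30 min at 37 °C. Cells fixed in 4% paraformaldehyde and imaged by confocal microscopy (ex 488, em 530 nm, ×400). Fluorescence intensity given as % of control. Three independent experiments in triplicate.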

In the case of `COc1ccc(CCO[C@@H]2O[C@H](CO)[C@@H](O)[C@H](O)[C@H]2NC(C)=O)cc1`, the Activity in the test on PC-12 [1] is recorded as 86.62%; in the test on PC-12 [2], 5.9%; in the test with PC-12 [3], 11.21%; with PC-12 [6], 82.86%. Further, the outcome in the test with PC-12 [4] was inactive. In the test with PC-12 [5], the “fold change (FC)” value worked out at 1.55.
With `COc1cc(CO[C@@H]2O[C@H](CO)[C@@H](O)[C@H](O)[C@H]2NC(C)=O)ccc1O`, in the test on PC-12 [1], the Activity amounted to 65.9%.
With `CC(=O)N[C@H]1[C@H](OCCc2ccccc2)O[C@H](CO)[C@@H](O)[C@@H]1O`, the outcome with PC-12 [1] was inactive.
As to `CC(=O)N[C@H]1[C@H](OCc2ccc(O)cc2)O[C@H](CO)[C@@H](O)[C@@H]1O`, the Activity with PC-12 [1] worked out at 60.65%.
On the same count and under the same terms, with `CC(=O)N[C@H]1[C@H](OCc2ccccc2)O[C@H](CO)[C@@H](O)[C@@H]1O` the entry was “inactive”.
As to `COc1ccc(CCCO[C@@H]2O[C@H](CO)[C@@H](O)[C@H](O)[C@H]2NC(C)=O)cc1`, the Activity with PC-12 [1] stood at 80.41%; in the test with PC-12 [2] it was 7.12%; in the test on PC-12 [3], 15.51%; with PC-12 [6], 79.05%. In addition, the outcome in the test with PC-12 [4] was inactive. Further, in the test on PC-12 [5], the “fold change (FC)” value is on record as 1.69.
Consider `OC[C@H]1O[C@@H](OCCc2ccc(O)cc2)[C@H](O)[C@@H](O)[C@@H]1O` [SALIDROSIDE], for which the Activity in the test on PC-12 [1] is given as 65.62%; with PC-12 [2], 8.31%; in the test on PC-12 [3], 17.56%; in the test on PC-12 [6], 71.43%. The result in the test on PC-12 [4] was inactive. Moreover, the “fold change (FC)” value with PC-12 [5] worked out at 1.97.
For the molecule `CC(=O)N[C@H]1[C@H](OCCCc2ccc(O)cc2)O[C@H](CO)[C@@H](O)[C@@H]1O`, the result in the test with PC-12 [1] was Active.
Still for that read-out and setting: with `CC(=O)N[C@H]1[C@H](OCc2cccc(O)c2)O[C@H](CO)[C@@H](O)[C@@H]1O` the entry was “Active”.
The same measure, in the same setting: with `COc1cc(CO[C@@H]2O[C@H](CO)[C@@H](O)[C@H](O)[C@H]2NC(C)=O)cc(OC)c1` the entry was “Active”; with `COc1cc(CCCO[C@@H]2O[C@H](CO)[C@@H](O)[C@H](O)[C@H]2NC(C)=O)ccc1O`, 62.38%.
In the test with PC-12 [1], `CC(=O)N[C@H]1[C@H](OCCc2ccc(O)cc2)O[C@H](CO)[C@@H](O)[C@@H]1O` displayed an Activity of 65.36%.
